Source: ChEMBL document CHEMBL5247578, “Effective synthesis of benzimidazoles-imidazo[1,2-a]pyrazine conjugates: A comparative study of mono-and bis-benzimidazoles for antitumor activity” (Eur J Med Chem, 2019)

Tests used:
Type in all cases: functional
HCT-15 = assay: Antiproliferative activity against human HCT-15 cells assessed as cell growth inhibition at 10 uM incubated for 48 hrs by sulforhodamine B assay relative to control
Procedure, shortened: (§1)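 NCI-60 one-dose prescreen at 10^-5 M. Cells grown in RPMI 1640 with 5% FBS and 2 mM glutamine, preincubated 24 h, then exposed 48 h at 37 °C. Adherent lines TCA-fixed, SRB-stained, A515 read. Growth percent relative to time-zero and control; negative values mean cell kill.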

IGROV-1 = assay: Antiproliferative activity against human IGROV-1 cells assessed as cell growth inhibition at 10 uM incubated for 48 hrs by sulforhodamine B assay relative to control
Procedure, shortened: (§2)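 NCI-60 single-dose screen at 10^-5 M. Cells grown in RPMI 1640 with 5% FBS and 2 mM L-glutamine, plated at 5,000–40,000 cells/well, and preincubated 24 h. Drug (DMSO stock) added and incubated 48 h at 37 °C, 5% CO2. Adherent cells fixed with cold TCA, stained with 0.4% SRB in 1% acetic acid, dye solubilized in 10 mM trizma base, A515 read. Percent growth taken against time-zero and untreated control.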

SN12C = assay: Antiproliferative activity against human SN12C cells assessed as cell growth inhibition at 10 uM incubated for 48 hrs by sulforhodamine B assay relative to control; procedure, shortened: as §2
MDA-MB-468 = assay: Antiproliferative activity against human MDA-MB-468 cells assessed as cell growth inhibition at 10 uM incubated for 48 hrs by sulforhodamine B assay relative to control; procedure, shortened: as §2
HCT-116 = assay: Antiproliferative activity against human HCT-116 cells assessed as cell growth inhibition at 10 uM incubated for 48 hrs by sulforhodamine B assay relative to control; procedure, shortened: as §1
U-251 = assay: Antiproliferative activity against human U-251 cells assessed as cell growth inhibition at 10 uM incubated for 48 hrs by sulforhodamine B assay relative to control; procedure, shortened: as §2
NCI-H460 = assay: Antiproliferative activity against human NCI-H460 cells assessed as cell growth inhibition at 10 uM incubated for 48 hrs by sulforhodamine B assay relative to control; procedure, shortened: as §2
SF-295 = assay: Antiproliferative activity against human SF-295 cells assessed as cell growth inhibition at 10 uM incubated for 48 hrs by sulforhodamine B assay relative to control; procedure, shortened: as §2
A498 = assay: Antiproliferative activity against human A498 cells assessed as cell growth inhibition at 10 uM incubated for 48 hrs by sulforhodamine B assay relative to control
Procedure, shortened: (§3)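 Single-dose NCI-60 prescreen at 10^-5 M. Cells in RPMI 1640 with 5% FBS and 2 mM L-glutamine, seeded 5,000–40,000 cells/well with 24 h preincubation, then drug exposure for 48 h at 37 °C under 5% CO2. Growth read by SRB staining of TCA-fixed cells at 515 nm against time-zero and untreated controls. Negative growth values denote cell kill.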

HT-29 = assay: Antiproliferative activity against human HT-29 cells assessed as cell growth inhibition at 10 uM incubated for 48 hrs by sulforhodamine B assay relative to control; procedure, shortened: as §2
SNB-75 = assay: Antiproliferative activity against human SNB-75 cells assessed as cell growth inhibition at 10 uM incubated for 48 hrs by sulforhodamine B assay relative to control; procedure, shortened: as §2
LOX IMVI = assay: Antiproliferative activity against human LOX IMVI cells assessed as cell growth inhibition at 10 uM incubated for 48 hrs by sulforhodamine B assay relative to control; procedure, shortened: as §2
SF-539 = assay: Antiproliferative activity against human SF-539 cells assessed as cell growth inhibition at 10 uM incubated for 48 hrs by sulforhodamine B assay relative to control; procedure, shortened: as §2
RPMI-8226 = assay: Antiproliferative activity against human RPMI-8226 cells assessed as cell growth inhibition at 10 uM incubated for 48 hrs by sulforhodamine B assay relative to control; procedure, shortened: as §2
SF-268 = assay: Antiproliferative activity against human SF-268 cells assessed as cell growth inhibition at 10 uM incubated for 48 hrs by sulforhodamine B assay relative to control; procedure, shortened: as §2
RXF 393 = assay: Antiproliferative activity against human RXF 393 cells assessed as cell growth inhibition at 10 uM incubated for 48 hrs by sulforhodamine B assay relative to control; procedure, shortened: as §2
UO-31 = assay: Antiproliferative activity against human UO-31 cells assessed as cell growth inhibition at 10 uM incubated for 48 hrs by sulforhodamine B assay relative to control; procedure, shortened: as §2
T47D = assay: Antiproliferative activity against human T47D cells assessed as cell growth inhibition at 10 uM incubated for 48 hrs by sulforhodamine B assay relative to control; procedure, shortened: as §2
UACC-62 = assay: Antiproliferative activity against human UACC-62 cells assessed as cell growth inhibition at 10 uM incubated for 48 hrs by sulforhodamine B assay relative to control; procedure, shortened: as §2
SNB-19 = assay: Antiproliferative activity against human SNB-19 cells assessed as cell growth inhibition at 10 uM incubated for 48 hrs by sulforhodamine B assay relative to control; procedure, shortened: as §2
NCI-H23 = assay: Antiproliferative activity against human NCI-H23 cells assessed as cell growth inhibition at 10 uM incubated for 48 hrs by sulforhodamine B assay relative to control; procedure, shortened: as §2
M14 = assay: Antiproliferative activity against human M14 cells assessed as cell growth inhibition at 10 uM incubated for 48 hrs by sulforhodamine B assay relative to control; procedure, shortened: as §2
Hs-578T = assay: Antiproliferative activity against human Hs-578T cells assessed as cell growth inhibition at 10 uM incubated for 48 hrs by sulforhodamine B assay relative to control; procedure, shortened: as §2
OVCAR-8 = assay: Antiproliferative activity against human OVCAR-8 cells assessed as cell growth inhibition at 10 uM incubated for 48 hrs by sulforhodamine B assay relative to control; procedure, shortened: as §2
PC-3 = assay: Antiproliferative activity against human PC-3 cells assessed as cell growth inhibition at 10 uM incubated for 48 hrs by sulforhodamine B assay relative to control; procedure, shortened: as §2
SK-MEL-2 = assay: Antiproliferative activity against human SK-MEL-2 cells assessed as cell growth inhibition at 10 uM incubated for 48 hrs by sulforhodamine B assay relative to control; procedure, shortened: as §2
NCI/ADR-RES = assay: Antiproliferative activity against human NCI/ADR-RES cells assessed as cell growth inhibition at 10 uM incubated for 48 hrs by sulforhodamine B assay relative to control; procedure, shortened: as §2
EKVX = assay: Antiproliferative activity against human EKVX cells assessed as cell growth inhibition at 10 uM incubated for 48 hrs by sulforhodamine B assay relative to control; procedure, shortened: as §1
NCI-H522 = assay: Antiproliferative activity against human NCI-H522 cells assessed as cell growth inhibition at 10 uM incubated for 48 hrs by sulforhodamine B assay relative to control; procedure, shortened: as §2
SK-MEL-5 = assay: Antiproliferative activity against human SK-MEL-5 cells assessed as cell growth inhibition at 10 uM incubated for 48 hrs by sulforhodamine B assay relative to control; procedure, shortened: as §2
A549 = assay: Antiproliferative activity against human A549 cells assessed as cell growth inhibition at 10 uM incubated for 48 hrs by sulforhodamine B assay relative to control; procedure, shortened: as §3
MDA-MB-435 = assay: Antiproliferative activity against human MDA-MB-435 cells assessed as cell growth inhibition at 10 uM incubated for 48 hrs by sulforhodamine B assay relative to control; procedure, shortened: as §2

SMILES	inhibition at 10 µM (HCT-15)	inhibition at 10 µM (IGROV-1)	inhibition at 10 µM (SN12C)	inhibition at 10 µM (MDA-MB-468)	inhibition at 10 µM (HCT-116)	inhibition at 10 µM (U-251)	inhibition at 10 µM (NCI-H460)	inhibition at 10 µM (SF-295)	inhibition at 10 µM (A498)	inhibition at 10 µM (HT-29)	inhibition at 10 µM (SNB-75)	inhibition at 10 µM (LOX IMVI)	inhibition at 10 µM (SF-539)	inhibition at 10 µM (RPMI-8226)	inhibition at 10 µM (SF-268)	inhibition at 10 µM (RXF 393)	inhibition at 10 µM (UO-31)	inhibition at 10 µM (T47D)	inhibition at 10 µM (UACC-62)	inhibition at 10 µM (SNB-19)	also measured
c1cn2cc(-c3ccc4ncn(C5CCCCC5)c4c3)nc(-c3ccc4ncn(C5CCCCC5)c4c3)c2n1	57.1%	60.8%	42.7%	31.4%	80.2%	69%	53%	44%	26.2%	71.9%	25.4%	67%	16.7%	89.1%	41.7%	16.8%	68.8%	54.9%	51.9%	41.2%	inhibition at 10 µM (NCI-H23): 28.2%; inhibition at 10 µM (M14): 40.6%; inhibition at 10 µM (Hs-578T): 43.3%; inhibition at 10 µM (OVCAR-8): 59.5%; inhibition at 10 µM (PC-3): 64.2%; inhibition at 10 µM (SK-MEL-2): 31.7%; inhibition at 10 µM (NCI/ADR-RES): 48.8%; inhibition at 10 µM (EKVX): 30.8%; inhibition at 10 µM (NCI-H522): 49.4%; inhibition at 10 µM (SK-MEL-5): 55.7%; inhibition at 10 µM (A549): 57.6%; inhibition at 10 µM (MDA-MB-435): 60.2%
COc1ccc(-c2cn3ccnc3c(-c3ccc4ncn(C5CCCCC5)c4c3)n2)cc1	78.8%	53.4%	63.6%	97.4%	91.3%	80.9%	91.1%	92.5%	-12.3%	92.5%	-26.3%	69.6%	-43.4%	95.6%	49.9%	-8.48%	61.5%	-8.6%	65.2%	68.4%	inhibition at 10 µM (NCI-H23): 62.1%; inhibition at 10 µM (M14): 89.2%; inhibition at 10 µM (Hs-578T): 80%; inhibition at 10 µM (OVCAR-8): 71.2%; inhibition at 10 µM (PC-3): 95.2%; inhibition at 10 µM (SK-MEL-2): 94.3%; inhibition at 10 µM (NCI/ADR-RES): 87.2%; inhibition at 10 µM (EKVX): 56.6%; inhibition at 10 µM (NCI-H522): -20.9%; inhibition at 10 µM (SK-MEL-5): 92.3%; inhibition at 10 µM (A549): 68.6%; inhibition at 10 µM (MDA-MB-435): -18.6%
Brc1ccc(-c2cn3ccnc3c(-c3ccc4ncn(C5CCCCC5)c4c3)n2)cc1	35.8%	9.4%	18.4%	33.7%	31.2%	23.7%	13.2%	41.3%	20.7%	20.9%	34.5%	30.7%	24.4%	32%	15.5%	34%	42.9%	55%	46.9%	18.3%	inhibition at 10 µM (NCI-H23): 8.38%; inhibition at 10 µM (M14): 26.9%; inhibition at 10 µM (Hs-578T): 24.5%; inhibition at 10 µM (OVCAR-8): 13.2%; inhibition at 10 µM (PC-3): 42.4%; inhibition at 10 µM (SK-MEL-2): 24.1%; inhibition at 10 µM (NCI/ADR-RES): 30.5%; inhibition at 10 µM (EKVX): 16.2%; inhibition at 10 µM (NCI-H522): 35.5%; inhibition at 10 µM (SK-MEL-5): 23.6%; inhibition at 10 µM (A549): 15.3%; inhibition at 10 µM (MDA-MB-435): 58.4%
c1cn2cc(-c3ccc4c(c3)ncn4C3CCCCC3)nc(-c3ccc4ncn(C5CCCCC5)c4c3)c2n1	35.6%	8.51%	20.5%	14.9%	29.1%	38.7%	11.9%	50.6%	16.3%	58.2%	24.8%	25.9%	35.7%	70.8%	18.4%	37.4%	25.6%	44.7%	29.3%	10.6%	inhibition at 10 µM (NCI-H23): 20.5%; inhibition at 10 µM (M14): 6.98%; inhibition at 10 µM (Hs-578T): 23.6%; inhibition at 10 µM (OVCAR-8): 42.6%; inhibition at 10 µM (PC-3): 45%; inhibition at 10 µM (SK-MEL-2): 13.7%; inhibition at 10 µM (NCI/ADR-RES): 27%; inhibition at 10 µM (EKVX): 60.2%; inhibition at 10 µM (NCI-H522): 28.5%; inhibition at 10 µM (SK-MEL-5): 36.8%; inhibition at 10 µM (A549): 25.3%; inhibition at 10 µM (MDA-MB-435): 7.38%
c1ccc(Cn2cnc3ccc(-c4nc(-c5ccc6c(c5)ncn6C5CCCCC5)cn5ccnc45)cc32)cc1	-9.03%	94.2%	-35.4%	-35.7%	-75.8%	-22.8%	-20.3%	-81.3%	-71.8%	-48.7%	-67.4%	-87%	-77.6%	-41.2%	-0.11%	-76.9%	-51.4%	-2.12%	-31.2%	80.4%	inhibition at 10 µM (NCI-H23): -22.8%; inhibition at 10 µM (M14): -4.44%; inhibition at 10 µM (Hs-578T): 99.6%; inhibition at 10 µM (OVCAR-8): 97.5%; inhibition at 10 µM (PC-3): -39.5%; inhibition at 10 µM (SK-MEL-2): -36.7%; inhibition at 10 µM (NCI/ADR-RES): 99.5%; inhibition at 10 µM (EKVX): -12.2%; inhibition at 10 µM (NCI-H522): -35.2%; inhibition at 10 µM (SK-MEL-5): -84%; inhibition at 10 µM (A549): -5.05%; inhibition at 10 µM (MDA-MB-435): -6.16%
